From ChEMBL document CHEMBL1149108, “Arecoline tripeptide inhibitors of proteasome” (J Med Chem, 2004)
Non-standard residues stand in square brackets, D forms with d. Residues, ends and D or L forms follow the SMILES beside them. ξ: configuration not given here. *: point of attachment. Fmoc = O=C(OCC1c2ccccc2-c2ccccc21)*; Cbz = O=C(OCc1ccccc1)*; ξNle = CCCCC(N)C(=O)O; NHBn = c1ccc(CN*)cc1

Legend:
Proteasome [1] = test: Inhibitory activity was evaluated against chymotrypsin-like enzyme; format: subcellular
How it was run: (§1)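 Proteasome partially purified from lymphoblastoid cell lines, affinity-purified and dialysed against 25 mM Tris-HCl pH 7.5. Enzyme untreated or pretreated with 0.01-20 µM compound, then incubated 30 min at 37 °C in activity buffer with fluorogenic substrate: Suc-LLVY-AMC for chymotrypsin-like, Boc-LRR-AMC for trypsin-like. Fluorescence read at ex 360/em 465 nm; IC50 derived.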

Proteasome [2] = test: Inhibitory activity was evaluated against trypsin-like (proteasome) enzyme; format: subcellular; how it was run: as §1
Proteasome [3] = test: Inhibitory activity was evaluated against postacid PGPH active site; format: subcellular
How it was run: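 Postacidic (PGPH) activity measured with Ac-YVAD-AMC on partially purified, affinity-purified lymphoblastoid proteasome in 25 mM Tris-HCl pH 7.5. Enzyme untreated or pretreated with 0.01-20 µM compound, then substrate added for 30 min at 37 °C in activity buffer. Fluorescence read at ex 360/em 465 nm; IC50 calculated.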

[4] = Half-life in culture medium was determined; format: ADME
How it was run: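 Compound (stock 10 mg/mL in acetonitrile/H2O 1:1) added to RPMI containing 20% FCS and incubated at 37 °C for up to 2 days. Ethanol added to stop the reaction, then centrifugation and RP-HPLC of the supernatant. Half-life taken from least-squares linear regression of log inhibitor concentration versus time, at least five points.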

[5] = Half-life in human plasma was determined; format: ADME
How it was run: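 Compound incubated with human plasma (0.6 mL in 1.5 mL total) in 10 mM Tris-HCl pH 7.5 at 37 °C for up to 360 min. Ethanol added to stop the reaction, then centrifugation and RP-HPLC of the supernatant. Half-life taken from least-squares regression of log concentration versus time, minimum five points.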

Row | SMILES | IC50 (Proteasome [1]) [µM] | IC50 (Proteasome [2]) [µM] | IC50 (Proteasome [3]) [µM] | half-life [4] [h] | half-life [5] [h]
1 | CC(C)C[C@H](NC(=O)[C@H](CO)NC(=O)[C@H](Cc1ccccc1)NC(=O)OCc1ccccc1)C(=O)NCc1ccccc1 | 2.18 | 4.82 | 17.6 |  | 
2 | CC(C)C[C@H](NC(=O)[C@H](CO)NC(=O)[C@@H](NC(=O)C1=CCCNC1)C(C)C)C(=O)NCc1ccccc1 | 0.52 | 2.16 | > 20 | > 6 | > 6
3 | CC(C)C[C@H](NC(=O)[C@H](CO)NC(=O)[C@H](Cc1ccccc1)NC(=O)OCC1c2ccccc2-c2ccccc21)C(=O)NCc1ccccc1 | 11 | 12.9 | 19.1 |  | 
4 | CC(C)C[C@H](NC(=O)[C@H](CO)NC(=O)[C@H](Cc1ccccc1)NC(=O)C1=CCCNC1)C(=O)NCc1ccccc1 | 1.23 | 2.93 | > 20 | > 6 | > 6
5 | CC(C)C[C@H](NC(=O)C1=CCCNC1)C(=O)N[C@@H](CC(C)C)C(=O)N[C@@H](CC(C)C)C(=O)NCc1ccccc1 | 1.41 | 2.57 | > 20 | > 6 | 4.92
6 | CCCCC(NC(=O)OCc1ccccc1)C(=O)N[C@@H](CO)C(=O)N[C@@H](CC(C)C)C(=O)NCc1ccccc1 (stereo partly drawn) (Cbz-[ξNle]-Ser-Leu-NHBn) | > 20 | 18.2 | > 20 |  | 
7 | CCCCC(NC(=O)OCC1c2ccccc2-c2ccccc21)C(=O)N[C@@H](CO)C(=O)N[C@@H](CC(C)C)C(=O)NCc1ccccc1 (stereo partly drawn) (Fmoc-[ξNle]-Ser-Leu-NHBn) | > 20 | > 20 | > 20 |  | 
8 | CC(C)C[C@H](NC(=O)[C@H](CO)NC(=O)[C@H](C)NC(=O)OCC1c2ccccc2-c2ccccc21)C(=O)NCc1ccccc1 (HELM PEPTIDE1{[O=C(OCC1c2ccccc2-c2ccccc21)[*:2]].A.S.L.[c1ccc(CN[*:1])cc1]}$$$$V2.0) | > 20 | > 20 | > 20 |  | 
9 | CC[C@H](C)[C@H](NC(=O)OCC1c2ccccc2-c2ccccc21)C(=O)N[C@@H](CO)C(=O)N[C@@H](CC(C)C)C(=O)NCc1ccccc1 (HELM PEPTIDE1{[O=C(OCC1c2ccccc2-c2ccccc21)[*:2]].I.S.L.[c1ccc(CN[*:1])cc1]}$$$$V2.0) | > 20 | > 20 | > 20 |  | 
10 | CC(C)C[C@H](NC(=O)OCC1c2ccccc2-c2ccccc21)C(=O)N[C@@H](CC(C)C)C(=O)N[C@@H](CC(C)C)C(=O)NCc1ccccc1 (HELM PEPTIDE1{[O=C(OCC1c2ccccc2-c2ccccc21)[*:2]].L.L.L.[c1ccc(CN[*:1])cc1]}$$$$V2.0) | 12.2 | 10.7 | > 20 |  | 
11 | CC(C)C[C@H](NC(=O)OCC1c2ccccc2-c2ccccc21)C(=O)N[C@@H](CO)C(=O)N[C@@H](CC(C)C)C(=O)NCc1ccccc1 (HELM PEPTIDE1{[O=C(OCC1c2ccccc2-c2ccccc21)[*:2]].L.S.L.[c1ccc(CN[*:1])cc1]}$$$$V2.0) | > 20 | > 20 | > 20 |  | 
12 | CC(C)C[C@H](NC(=O)[C@H](CO)NC(=O)[C@@H]1CCCN1C(=O)OCC1c2ccccc2-c2ccccc21)C(=O)NCc1ccccc1 (HELM PEPTIDE1{[O=C(OCC1c2ccccc2-c2ccccc21)[*:2]].P.S.L.[c1ccc(CN[*:1])cc1]}$$$$V2.0) | > 20 | > 20 | > 20 |  | 
13 | CC(C)C[C@H](NC(=O)[C@H](CO)NC(=O)[C@@H](NC(=O)OCC1c2ccccc2-c2ccccc21)C(C)C)C(=O)NCc1ccccc1 (HELM PEPTIDE1{[O=C(OCC1c2ccccc2-c2ccccc21)[*:2]].V.S.L.[c1ccc(CN[*:1])cc1]}$$$$V2.0) | 5.91 | 13.6 | > 20 |  | 
14 | CC(C)C[C@H](NC(=O)[C@H](CO)NC(=O)[C@H](C)NC(=O)OCc1ccccc1)C(=O)NCc1ccccc1 (HELM PEPTIDE1{[O=C(OCc1ccccc1)[*:2]].A.S.L.[c1ccc(CN[*:1])cc1]}$$$$V2.0) | > 20 | > 20 | > 20 |  | 
15 | CC[C@H](C)[C@H](NC(=O)OCc1ccccc1)C(=O)N[C@@H](CO)C(=O)N[C@@H](CC(C)C)C(=O)NCc1ccccc1 (HELM PEPTIDE1{[O=C(OCc1ccccc1)[*:2]].I.S.L.[c1ccc(CN[*:1])cc1]}$$$$V2.0) | > 20 | > 20 | > 20 |  | 
16 | CC(C)C[C@H](NC(=O)OCc1ccccc1)C(=O)N[C@@H](CC(C)C)C(=O)N[C@@H](CC(C)C)C(=O)NCc1ccccc1 (HELM PEPTIDE1{[O=C(OCc1ccccc1)[*:2]].L.L.L.[c1ccc(CN[*:1])cc1]}$$$$V2.0) | 9.51 | 8.93 | > 20 |  | 
17 | CC(C)C[C@H](NC(=O)OCc1ccccc1)C(=O)N[C@@H](CO)C(=O)N[C@@H](CC(C)C)C(=O)NCc1ccccc1 (HELM PEPTIDE1{[O=C(OCc1ccccc1)[*:2]].L.S.L.[c1ccc(CN[*:1])cc1]}$$$$V2.0) | > 20 | 15.8 | > 20 |  | 
18 | CC(C)C[C@H](NC(=O)[C@H](CO)NC(=O)[C@@H](NC(=O)OCc1ccccc1)C(C)C)C(=O)NCc1ccccc1 (HELM PEPTIDE1{[O=C(OCc1ccccc1)[*:2]].V.S.L.[c1ccc(CN[*:1])cc1]}$$$$V2.0) | 3.73 | 9.46 | > 20 |  | 
